“And” between values parts separate entries of the source, which are not always exact repeats. Identical values can stand only once.
Key:
[1] = Optical characterization of the ELP phase diagram; type: physicochemical; details: for Tt (observed transition temperature): 25 μM in PBS, turbidity at 350 nm, ramp 1 °C min−1, maximum first derivative of the curve; for slope of transition temperature vs log10 concentration / y-intercept of transition temperature vs log10 concentration: log-linear regression of Tt vs concentration, 5–100 μM in PBS, mean [95% CI]; for Property at 37 °C: state of the protein polymer at 37 °C (soluble / nanoparticle / coacervate); for temperature of phase separation (Figure 2 legend, approximate): optical density as a function of temperature and concentration
In short: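 Turbidity (350 nm) of protein polymer solutions in PBS was recorded as a function of temperature across several concentrations. Tt was the maximum of the first derivative of the curve. Observed Tt was reported at 25 μM. Slope and intercept came from log-linear regression, Tt = m Log₁₀[C_ELP] + b. Mean [95% CI].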

[2] = Dynamic light scattering: hydrodynamic radius and polydispersity; type: physicochemical; details: DLS; for hydrodynamic radius retained below the transition temperature: 25 μM in PBS (Discussion); for temperature up to which the nanoparticles are stable: 4 to 60 °C in 1 °C increments; for nanoassembly by dynamic light scattering: below the transition temperature; for hydrodynamic radius at 37 °C: filtered through 0.2 μm cellulose acetate
In short: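 Test protein polymers at 25 μM in PBS, passed through 0.2 μm cellulose acetate filters, spun at 4 °C, 1200 rpm to clear air bubbles, and overlaid with mineral oil against evaporation. Hydrodynamic radius and polydispersity were read on a DLS plate reader from 4 to 60 °C in 1 °C steps.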

[3] = Negative and cryogenic transmission electron microscopy of nanoparticles; type: physicochemical; details: average ± 95% confidence interval
In short: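 Samples at 25 μM, unfiltered or 0.2 μm filtered. Negative TEM used carbon-coated copper grids, excess wicked off, 2 wt% aqueous uranyl acetate stain, 100 kV. Cryo-TEM used plasma-treated lacey carbon grids plunged into liquid-nitrogen-cooled ethane, 80 kV. Sizes were averaged over three fields (>50 particles/image TEM; 20 cryo-TEM). Bilayer thickness was taken at three points per vesicle circumference. Mean ± 95% CI.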

[4] = design: species or system rats; details: rat, in vivo

| Substance | Tt (observed transition temperature) [1] | slope of transition temperature vs log10 concentration [1] | y-intercept of transition temperature vs log10 concentration [1] | Property at 37 °C ([1]; PBS) | hydrodynamic radius retained below the transition temperature [2] | temperature up to which the nanoparticles are stable ([2]; 25 μM in PBS) | nanoassembly by dynamic light scattering ([2]; 25 μM in PBS) | hydrodynamic radius at 37 °C ([2]; 25 μM in PBS, 37 °C) | Plasma clearance, CLp [4] | Volume of distribution, V0 [4] | temperature of phase separation (Figure 2 legend, approximate) ([1]; PBS) | also measured |
| --- | --- | --- | --- | --- | --- | --- | --- | --- | --- | --- | --- | --- |
| MDWFKAFYDKVAEKFKEAFGLVPRGS G(VPGAG)192Y [L4F-A192] | 45.8 °C | −2.6 °C/log10(μM) | 49.6 °C | nanoparticle | 50 nm | 46 °C | form nanoparticles | 50 nm and ~50 nm | 0.37 mL/min | 26 mL | – | depression of transition temperature below the parent ELP ([1]; at 25 μM): 14 °C; temperature of phase separation / transition temperature ([1]; at 25 μM, optical density, PBS): above 47 °C; polydispersity ([2]; 25 μM in PBS, 37 °C): 9 nm; nanoparticle radius, negative TEM, unfiltered ([3]; 25 μM, 2 % uranyl acetate stain, unfiltered): 41 ± 16 nm; vesicle radius, cryo-TEM, filtered ([3]; 25 μM, filtered through 0.2 μm): 43 ± 17 nm and 43 nm; vesicle radius, cryo-TEM, unfiltered ([3]; 25 μM, unfiltered): 36 ± 13 nm; membrane thickness, cryo-TEM, filtered ([3]; 0.2 um filtered, n = 8): 6.8 ± 0.7 nm and 6.8 nm; membrane (wall) thickness, cryo-TEM, unfiltered ([3]; unfiltered, n = 18): 8.4 ± 1.3 nm and 8.4 nm; plasma half-life (approximate) [4]: approximately 1 hr; volume of distribution relative to free L4F peptide [4]: approximately twice |
| G(VPGAG)192Y [A192] | 61.9 °C | −9.2 °C/log10(μM) | 74.9 °C | soluble | – | – | do not exhibit any signs of nanoassembly | 5 nm | – | – | ~60 °C | – |
| MDWFKAFYDKVAEKFKEAFGLVPRGS G(VPGVG VPGAG VPGAG)64Y [L4F-V2A192] | 34.3 °C | −1.3 °C/log10(μM) | 36.2 °C | – | 42 nm | 34 °C | form nanoparticles | 42 nm and ~50 nm | – | – | about 34 °C | – |
| G(VPGVG VPGAG VPGAG)64Y [V2A192] | 47.2 °C | −5.8 °C/log10(μM) | 55.9 °C | soluble | – | – | do not exhibit any signs of nanoassembly | 5 nm | – | – | around 47 °C | – |
| Met-Asp-Trp-Phe-Lys-Ala-Phe-Tyr-Asp-Lys-Val-Ala-Glu-Lys-Phe-Lys-Glu-Ala-Phe-Leu-FITC [Free L4F, reference compound] | – | – | – | – | – | – | – | – | 0.12 mL/min | 12 mL | – | – |

— publication PMC4327866 (Journal of controlled release : official journal of the …, 2014)
